Converted amounts (≈) assume the structure as drawn.
Tests used:
[1] = system: Wolbachia in female adult L. sigmodontis; experiment: L. sigmodontis gerbil model: Wolbachia load; format: in vivo, Litomosoides sigmodontis; conditions: 18 wk post treatment
In short: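 Female gerbils aged 6–8 wk were infected by exposure to Ornithonyssus bacoti mites carrying L. sigmodontis L3. Treatment started 13 wk after infection, with animals randomised into groups of n = 5–9. Test compound in PEG300/propylene glycol/water (55/25/20) was given by oral gavage at 2.5 mL/kg. At necropsy 18 wk after treatment start, worms were recovered from the serous cavities. Wolbachia was measured by ftsZ qPCR in 5–20 individual female worms. Groups were compared with untreated controls by Kruskal–Wallis with Dunn's test.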

CYP2C9 = CYP2C9 (Homo sapiens, UniProt P11712); experiment: CYP2C9 inhibition; format: in vitro ADME
Sequence of CYP2C9 (P11712 whole entry): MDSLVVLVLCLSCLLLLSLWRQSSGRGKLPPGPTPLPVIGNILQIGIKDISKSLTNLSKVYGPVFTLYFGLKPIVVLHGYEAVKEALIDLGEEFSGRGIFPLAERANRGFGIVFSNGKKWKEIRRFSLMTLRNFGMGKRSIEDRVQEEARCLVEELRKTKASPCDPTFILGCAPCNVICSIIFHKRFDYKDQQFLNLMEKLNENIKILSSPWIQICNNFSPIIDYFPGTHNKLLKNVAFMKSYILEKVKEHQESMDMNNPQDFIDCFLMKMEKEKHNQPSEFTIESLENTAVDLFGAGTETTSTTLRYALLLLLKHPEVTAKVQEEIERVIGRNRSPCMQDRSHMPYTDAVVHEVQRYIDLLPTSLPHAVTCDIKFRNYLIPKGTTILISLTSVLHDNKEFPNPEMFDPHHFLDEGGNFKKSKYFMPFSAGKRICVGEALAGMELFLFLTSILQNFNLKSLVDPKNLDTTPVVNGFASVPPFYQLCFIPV

[2] = system: Wolbachia within B. malayi mf; experiment: B. malayi microfilaria time-kill assay; format: cell-based, Brugia malayi; conditions: drug concentration 10 times EC50; exposures 1, 2, 6 d
In short: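 This is a time-kill variant of the 6-d B. malayi mf assay: 8,000 mf per well in supplemented RPMI at 37 °C, 5% CO2. Drug was removed by a wash step on the indicated exposure day. Wolbachia was then quantified by wsp/gst qPCR, with five replicates per time point per treatment. Results come from one experiment.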

[3] = system: Wolbachia pipientis (wAlbB) in C6/36 cells; experiment: Anti-Wolbachia cell-based assay; conditions: C6/36, read-out: EC50 anti-Wolbachia, cell assay
pKa = format: physicochemical
L. sigmodontis = L. sigmodontis gerbil model: parasitology readout; format: in vivo, Litomosoides sigmodontis
In short: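 Gerbils were infected with L. sigmodontis via mites and given oral treatment from 13 wk post infection. Starting at 12 wk post infection, 10 µL of saphenous-vein blood was taken every two weeks and diluted in 300 µL Hinkelmann solution. Samples were centrifuged at 400 × g for 5 min, and the pellet was resuspended in 1 mL. Total mf were counted microscopically in a Sedgewick Rafter chamber, with follow-up to 18 wk after treatment start.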

[4] = Aqueous solubility in pH 7.4 PBS buffer; format: physicochemical
B. malayi = experiment: Adult B. malayi SCID mouse model: parasitology readout; format: in vivo, Brugia malayi; conditions: over the 6 wk of observation post treatment
Mouse PK in BALB/c mice = conditions: in vivo
[5] = Solubility in fasted state-simulated intestinal fluid; format: physicochemical
[6] = system: CYP1A, CYP2C9, CYP2C19, CYP2D6, CYP3A; experiment: Time-dependent inhibition of five major human CYP450 isoforms; format: in vitro ADME
P-gp = P-gp (Homo sapiens, UniProt P08183); experiment: P-gp-mediated efflux; format: in vitro ADME; conditions: not told
Sequence of P-gp (P08183 whole entry): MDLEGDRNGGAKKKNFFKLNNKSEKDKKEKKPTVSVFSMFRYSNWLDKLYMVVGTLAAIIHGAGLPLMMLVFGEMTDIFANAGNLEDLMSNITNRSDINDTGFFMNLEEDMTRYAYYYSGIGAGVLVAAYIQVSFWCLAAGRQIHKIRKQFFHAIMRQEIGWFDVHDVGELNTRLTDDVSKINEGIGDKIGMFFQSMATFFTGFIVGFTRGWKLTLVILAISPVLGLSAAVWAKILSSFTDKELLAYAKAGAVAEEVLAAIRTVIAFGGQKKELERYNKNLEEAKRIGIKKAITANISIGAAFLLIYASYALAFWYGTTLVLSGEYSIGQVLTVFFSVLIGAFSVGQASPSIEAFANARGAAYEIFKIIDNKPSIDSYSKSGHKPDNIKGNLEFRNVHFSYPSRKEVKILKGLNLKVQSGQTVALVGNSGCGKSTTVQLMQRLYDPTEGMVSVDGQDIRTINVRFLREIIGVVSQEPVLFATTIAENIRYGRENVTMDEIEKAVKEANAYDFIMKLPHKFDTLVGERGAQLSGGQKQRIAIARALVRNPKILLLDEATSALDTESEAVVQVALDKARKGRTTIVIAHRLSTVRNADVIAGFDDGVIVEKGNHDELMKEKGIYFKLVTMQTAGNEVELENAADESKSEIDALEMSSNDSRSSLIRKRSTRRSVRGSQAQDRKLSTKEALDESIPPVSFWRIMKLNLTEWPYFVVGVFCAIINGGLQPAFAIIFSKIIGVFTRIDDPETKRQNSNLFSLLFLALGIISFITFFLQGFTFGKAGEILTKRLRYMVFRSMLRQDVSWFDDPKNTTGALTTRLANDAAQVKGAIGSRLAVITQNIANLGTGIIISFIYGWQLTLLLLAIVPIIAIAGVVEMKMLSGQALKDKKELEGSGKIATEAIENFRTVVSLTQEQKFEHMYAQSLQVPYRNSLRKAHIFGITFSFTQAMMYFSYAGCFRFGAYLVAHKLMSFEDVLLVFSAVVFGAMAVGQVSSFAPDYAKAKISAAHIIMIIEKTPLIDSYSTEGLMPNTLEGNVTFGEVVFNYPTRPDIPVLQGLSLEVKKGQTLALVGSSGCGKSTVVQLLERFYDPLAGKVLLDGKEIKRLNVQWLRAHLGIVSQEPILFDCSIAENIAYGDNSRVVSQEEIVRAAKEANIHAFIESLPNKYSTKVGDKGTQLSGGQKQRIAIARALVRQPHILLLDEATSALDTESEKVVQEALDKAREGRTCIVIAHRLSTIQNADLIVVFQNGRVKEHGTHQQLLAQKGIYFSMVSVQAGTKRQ

[7] = system: Wolbachia within female B. malayi adult parasites; experiment: Adult B. malayi SCID mouse model: Wolbachia load; format: in vivo, Brugia malayi; conditions: 100 mg/kg, 7 d orally
CYP3A4 = CYP3A4 induction; format: in vitro ADME; conditions: human
[8] = Permeability in LLC-PK1 cell assay; format: in vitro ADME; conditions: pig

C[C@H]1COCCN1c1nc(NCc2cccnc2C(F)(F)F)c2cccnc2n1 [AWZ1066S, (S)-2-(3-methylmorpholino)-N-((2-(trifluoromethyl)pyridin-3-yl)methyl)pyrido[2,3-d]pyrimidin-4-amine]
Wolbachia load reduction compared with control untreated animals ([1]; 50 mg/kg orally twice daily 7 d): > 99%
Wolbachia load reduction compared with control untreated animals ([1]; 100 mg/kg orally twice daily 7 d): > 99%
IC50 (CYP2C9): 9.7 µM
drug exposure needed for maximum reduction of Wolbachia [2]: 1 days
EC50 [3]: 0.0025 ± 0.0004 µM
pKa (pKa): 5.6
time from which peripheral blood microfilaremia began to decline (L. sigmodontis; 7-d treatment): 6 wk post treatment
time from which amicrofilaremia was evident (L. sigmodontis; 7-d treatment groups, sustained until 18 wk): 14 wk post treatment
solubility [4]: 238 µM (≈ 96.2 µg/mL)
Ames test result (Ames test): negative
mice in which release of mf was completely prevented (B. malayi): 9/10
bioavailability (Mouse PK in BALB/c mice; BALB/c SCID, po): 54 to 91%
clearance (Mouse PK in BALB/c mice; iv, 5 mg/kg, total clearance, dosed intravenously): 7.83 mL/min/kg
solubility [5]: 560 µg/mL (≈ 1380 µM)
time-dependent inhibition [6]: does not show any time-dependent inhibition
efflux ratio (P-gp): 7.8
Wolbachia reduction compared with the vehicle group [7]: 98%
IC50 (CYP3A4): 37 µM
Papp [8]: 7.4 ×10⁻⁶ cm/s
